System: human non-small-cell lung cancer cells (A549)
Test: In vitro cytotoxicity
Type: cell-based
Conditions: not given
Outline: (§1)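 Cells grown in DMEM with 10% FBS, penicillin/streptomycin, L-glutamine and 1 mM sodium pyruvate at 37 °C, 5% CO2. Seeded at 3 × 10^3 cells/well for 24 h, then exposed 72 h to test compound at 6.25, 12.5, 25, 50 and 100 μM; 5-FU as positive control. MTT 0.5 mg mL−1 for 3 h at 37 °C; formazan dissolved in DMSO, read at A570. Untreated cells set as 100% viability; IC50 given as mean ±SD, n = 3.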
For Clc1cccc(/C=C/c2nc3ccc(Br)cc3nc2/C=C/c2cccc(Cl)c2)c1 [Compound 4g, 6-Bromo-2,3-bis[(E)-3-chlorostyryl]quinoxaline], the “Cytotoxic activity against A549 cells (in words)” value (from here on “Cytotoxic activity”) was “exhibited cytotoxic activities”.
With O=[N+]([O-])c1ccc2nc(/C=C/c3cccc(Cl)c3)c(/C=C/c3cccc(Cl)c3)nc2c1 [Compound 5g, 2,3-Bis[(E)-3-chlorostyryl]-6-nitroquinoxaline] the “Cytotoxic activity” value was “exhibited cytotoxic activities”.
With Brc1ccc2nc(/C=C/c3ccco3)c(/C=C/c3ccco3)nc2c1 [Compound 4a, 6-Bromo-2,3-bis[(E)-2-(furan-2-yl)vinyl]quinoxaline] the “Cytotoxic activity” value was “exhibited cytotoxic activities”.
In the case of COc1ccccc1/C=C/c1nc2ccc(Br)cc2nc1/C=C/c1ccccc1OC [Compound 4e, 6-Bromo-2,3-bis[(E)-2-methoxystyryl]quinoxaline], the “Cytotoxic activity” value is reported as “exhibited cytotoxic activities”.
In the case of COc1ccc(/C=C/c2nc3ccc(Br)cc3nc2/C=C/c2ccc(OC)cc2)cc1 [Compound 4l, 6-Bromo-2,3-bis[(E)-4-methoxystyryl]quinoxaline], the “Cytotoxic activity” value is reported as “exhibited cytotoxic activities”.
With Brc1ccc2nc(/C=C/c3cccs3)c(/C=C/c3cccs3)nc2c1 [Compound 4b, 6-Bromo-2,3-bis[(E)-2-(thiophen-2-yl)vinyl]quinoxaline] the “Cytotoxic activity” value was “exhibited cytotoxic activities”.

System: Hs68 (human foreskin fibroblast) cells
Test: In vitro cytotoxicity
Type: cell-based
Conditions: Hs68, read-out: IC50 (concentration necessary for 50% inhibition), Hs68 cells
Outline: as §1
In the case of O=c1[nH]cc(F)c(=O)[nH]1 [5-FU, 5-Fluorouracil], the IC50 is reported as 3.08 ± 0.4 µM.

System: not listed separately
Test: Solubility observation
Type: physicochemical
Conditions: compounds with two nitro groups
For O=[N+]([O-])c1cccc(/C=C/c2nc3ccc([N+](=O)[O-])cc3nc2/C=C/c2cccc([N+](=O)[O-])c2)c1 [Compound 5f, 6-Nitro-2,3-bis[(E)-3-nitrostyryl]quinoxaline], the “Solubility (in words)” value was “reduced the solubility”.
In the case of O=[N+]([O-])c1cccc(/C=C/c2nc3ccc(Br)cc3nc2/C=C/c2cccc([N+](=O)[O-])c2)c1 [Compound 4f, 6-Bromo-2,3-bis[(E)-3-nitrostyryl]quinoxaline], the “Solubility (in words)” value is reported as “reduced the solubility”.
In the case of O=[N+]([O-])c1ccc(/C=C/c2nc3ccc([N+](=O)[O-])cc3nc2/C=C/c2ccc([N+](=O)[O-])cc2)cc1 [Compound 5k, 6-Nitro-2,3-bis[(E)-4-nitrostyryl]quinoxaline], the “Solubility (in words)” value is reported as “reduced the solubility”.
With O=[N+]([O-])c1ccc(/C=C/c2nc3ccc(Br)cc3nc2/C=C/c2ccc([N+](=O)[O-])cc2)cc1 [Compound 4k, 6-Bromo-2,3-bis[(E)-4-nitrostyryl]quinoxaline] the “Solubility (in words)” value was “reduced the solubility”.

Source: publication PMC11382098 (RSC Advances, 2024)
